Rows were chosen to be rich in hits. Some 3.7% of all compounds tested hit in one or more screens of this group.
Exocytosis inh: LAMP-1 surface exposure blockers, TALL-104 cells – cell-based, flow cytometry, MLPCN library, primary screen | TALL-104 LAMP-1 surface exposure; cells stimulated with thapsigargin and PMA | 360,000 tested, 0.66% active | AID 651702, 2012 | inhibition, % at 10 µM;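 active = inhibition above about 55%, limit read from the data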
MC4R barr agon: MC4R agonists recruiting beta-arrestin, primary screen, cell-based, luminescence, agonist arm of biased-ligand search. U2OS MC4R beta-arrestin complementation; percent of melanotan II response, DMSO zero. Melanocortin receptor 4 (Homo sapiens), P32245. activation, % at 8.9 µM. 360,000 tested, 0.98% active. AID 540308, 2011;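 active = activation above a per-plate cutoff, the mean activation of sample wells on that plate plus 3 SD, cut at about 8% in these data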
Myeloid diff 2: induction of myeloid progenitor differentiation, primary screen, cell-based, flow cytometry, MLPCN library. 360,000 tested, 1% active. AID 624256, 2012. ER-HoxA9 myeloid progenitors, lysozyme-GFP differentiation. calls only at 10 µM;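 active = normalized GFP-positive differentiation at or above the plate's own cutoff, the solvent-only control mean plus 3 SD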;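 also: cells exposed to compound for four days before flow analysis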
EBI2 antag: EBI2 receptor antagonists, beta-arrestin recruitment, primary screen, cell-based, luminescence, 7a,25-OHC stimulation, uHTS; inhibition, % at 5 µM; AID 651636, 2012; G-protein coupled receptor 183 (Homo sapiens), P32249; 360,000 tested, 0.81% active; 7a,25-OHC stimulated; in the data active = inhibition above about 38%;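 also: enzyme fragment complementation signal reports receptor beta-arrestin coupling in cells; 0% = agonist plus DMSO wells and 100% = wells without agonist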
Target sequence (P32249 whole entry, looked up, the tested form may be a part): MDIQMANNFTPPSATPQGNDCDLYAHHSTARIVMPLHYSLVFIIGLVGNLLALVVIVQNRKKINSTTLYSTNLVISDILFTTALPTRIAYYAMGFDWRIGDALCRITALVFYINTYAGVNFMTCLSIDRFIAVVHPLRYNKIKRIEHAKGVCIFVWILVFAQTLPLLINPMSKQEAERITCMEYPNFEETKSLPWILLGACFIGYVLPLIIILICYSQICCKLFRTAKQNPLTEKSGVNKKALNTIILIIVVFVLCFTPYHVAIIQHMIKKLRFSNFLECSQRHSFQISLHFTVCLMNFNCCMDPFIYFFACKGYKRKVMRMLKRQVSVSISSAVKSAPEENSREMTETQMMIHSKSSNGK
MC4R antagonist: MC4R antagonists of cAMP signaling, primary screen, cell-based, TR-FRET, antagonist arm of biased-ligand search. Melanocortin receptor 4 (Homo sapiens), P32245. MC4R-expressing cells, MTII-stimulated cAMP, LANCE TR-FRET. inhibition, % at 6.5 µM. 360,000 tested, 0.48% active;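 active = inhibition above its plate's cutoff, the mean of tested wells on that plate plus 3 SD, cut at about 29% in these data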;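 also: 0% = Melanotan II alone and 100% = Melanotan II plus saturating MCL0020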
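Assay system: U2OS-MC4R stable cell line; Also added: Melanotan II; Technique: Eu-cAMP/anti-cAMP TR-FRET, emission 671 nm; Times: 30-min compound, 1-h challenge, 1-h detection, room temperature.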
EBI2 conf: EBI2 antagonist hit retest, beta-arrestin, confirmation, cell-based, single concentration, luminescence, 7a,25-OHC stimulation | shares compounds with EBI2 antag | 7a,25-OHC antagonism | inhibition, % at 5 µM | 2,400 tested, 29% active;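 active = inhibition of at least 50%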
EBI2 agonist: EBI2 agonist activity of antagonist hits, confirmation, counter-screen for EBI2 antagonist project, cell-based, single concentration, agonist mode, luminescence; shares compounds with EBI2 antag; EBI2-expressing cells, 60 min; 0% vehicle, 100% 7α,25-dihydroxycholesterol control; activation, % at 5 µM; 2,400 tested, under 10 active; AID 652000, 2013;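 active = activation of at least 50%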
bGal cs: E. coli beta-galactosidase enzyme inhibition, confirmation, counter-screen for EBI2 antagonist project, biochemical, luminescence, single concentration | purified beta-galactosidase, luminescent Galacton Star, 15 min | shares compounds with EBI2 antag | inhibition, % at 5 µM | 2,400 tested, 1% active | AID 652176, 2013;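 active = replicate-average signal at least 3 plate SD below neutral wells, shown as high inhibition, flagging enzyme-inhibiting false positives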;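 also: 0% = DMSO wells with enzyme and 100% = wells lacking enzyme; higher means stronger loss of beta-gal luminescence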
The depositor's hits bear a star; i = inactive; x = no result shown.

SMILES	Exocytosis inh	MC4R barr agon	Myeloid diff 2	EBI2 antag	MC4R antagonist	EBI2 conf	EBI2 agonist	bGal cs
CCCNC(=O)c1cc2c(c(-c3cccc(-c4ccc(F)cc4)c3)n1)[C@H](CCO)N(S(=O)C(C)(C)C)C2 (stereo not given in full)	5	x	i	61*	x	19	0	-12
C(=N\C(/N=C/c1ccco1)c1ccco1)/c1ccco1	2	0	i	-4	6	x	x	x
CCCCn1c2ccc(F)cc2c2nnc(SCCN3CCCCC3)nc21	35	0	i	57*	1	33	0	11
O=C(CCCN1C(=O)/C(=C\c2cccs2)SC1=S)Nc1ccc(C(=O)O)cc1	23	1	i	-1	-6	x	x	x
CNC(=S)N1N=C(c2ccc(Br)cc2)CC1c1ccc(Br)cc1 (stereo not given)	1	-1	i	80*	1	70*	2	8
O=C(NCCN1C(=O)S/C(=C\c2ccc(Cl)cc2)C1=O)c1ccc(F)c(S(=O)(=O)N2CCOCC2)c1	1	-1	i	67*	15	48	2	-1
COCCOC(=O)c1c(NC(=O)CN2CCCc3ccccc32)sc(C(N)=O)c1C	-4	-1	i	76*	8	49	1	-1
COc1ccc(OCC(=O)N2CCN(C(=O)c3ccccc3)CC2)cc1	-2	0	i	77*	-3	74*	-1	-19
COc1cc2nc(CN3CCN(S(=O)(=O)c4cc(C)ccc4C)CC3)[nH]c(=O)c2cc1OC	-1	2	i	60*	20	37	2	1
Cc1ccc(C(=O)Nc2ccccc2C(=O)NCc2ccco2)cc1S(=O)(=O)N1CCCCC1	-1	-3	i	44*	0	28	0	8
CC(=O)O[C@H]1CC[C@@]2(C)C(CCC3C2CC[C@]2(C)OC(=O)CCC32)C1 (stereo not given in full)	-5	-1	i	2	-4	x	x	x
CCCCNC(=O)C1(C)CCCCN1C(=O)c1c(C)noc1C (stereo not given)	4	-1	i	4	1	x	x	x
Cc1ccc(S(=O)(=O)N2CCCN(C(=O)c3cc4ccccc4[nH]3)CC2)cc1	7	0	i	54*	13	34	1	10
O=C(c1cc(-c2cccs2)on1)N1CCN(C(c2ccccc2)c2ccccc2)CC1	16	-1	i	88*	-1	84*	-1	-9
CC1(c2nnc(-c3ccccc3)o2)CC(c2cccnc2)=NO1 (stereo not given)	-3	-1	i	-3	2	x	x	x
Cc1cc(C)n2c(NC3CCCCC3)c(-c3cccnc3)nc2n1	-1	x	i	-10	x	x	x	x
Cc1ccc(S(=O)(=O)N2CCN(C(=O)n3ccnc3)CC2)cc1	1	0	i	-8	2	x	x	x
CC1(C(=O)NCc2ccccc2Br)CCN1Cc1csc2ccccc12 (stereo not given)	0	-1	i	61*	12	51*	2	0
OC(CN1CCN(c2ccccc2)CC1)Cn1c2ccccc2c2ccccc21 (stereo not given)	1	1	i	14	0	x	x	x
O=C(O)c1ncn(Cc2ccc(Br)cc2)c1C(=O)O	0	0	i	-10	21	x	x	x
O=C(CNC(=O)c1ccc(S(=O)(=O)N2CCCC2)cc1)N/N=C/c1ccc(Cl)cc1Cl	9	0	i	75*	3	48	1	2
CC(=O)N1CCN(c2ncnc3sc(-c4ccccc4)cc23)CC1	-1	-1	i	20	10	x	x	x
CCOc1ccc(C(=O)Nc2ccc3c(c2)OCO3)cc1OCC	0	-1	i	9	9	x	x	x
S=C(N/N=C/c1cccs1)NC1CC2CCC1C2 (stereo not given)	1	-3	i	38	-1	x	x	x
CC(C)Oc1ccc(C(CC(=O)O)c2ccc(F)cc2)cc1 (stereo not given)	-6	-1	i	-3	4	x	x	x
SMILES	Exocytosis inh	MC4R barr agon	Myeloid diff 2	EBI2 antag	MC4R antagonist	EBI2 conf	EBI2 agonist	bGal cs
O=C(/C=C/c1ccc(Cl)cc1)N1CCN(Cc2ccccc2)CC1	-12	0	i	97*	1	89*	2	0
Cc1ccc(CNC(=O)C2CCN(S(=O)(=O)c3cccs3)CC2)cc1	10	-2	i	60*	0	51*	0	-21
CCOC(=O)c1ccc(Nc2cc(C)nc(-c3ccccc3)n2)cc1	-12	-1	x	57*	-20	49	0	14
COc1cccc(C(C(=O)NC2CCCCC2)N(C(=O)c2cccs2)c2ccc3c(c2)OCO3)c1 (stereo not given)	4	-1	i	48*	5	27	-2	-8
O=C(CN1C(=O)C2C3C=CC(C4CC34)C2C1=O)Nc1cnc2ccccc2c1 (stereo not given)	0	-1	i	13	14	x	x	x
CCn1c2ccc(C)cc2c2nnc(SCCN3CCOCC3)nc21	-3	0	i	6	-10	x	x	x
CCOC(=O)N1CCN(C(=O)COc2ccc(Cl)c(C)c2)CC1	-2	-1	i	86*	8	54*	1	1
COc1cccc(CNC(=O)[C@@H]2CCCN2C(=O)[C@H]2CCCCN2C(=O)c2cccc(Cl)c2)c1	-2	x	i	2	x	x	x	x
COc1ccc(Cl)cc1NC(=O)CN(C)C(C)C(=O)NC(=O)NC1CCCCC1 (stereo not given)	0	-2	i	7	8	x	x	x
CCOC(=O)N1CCN(C(=O)c2ccc3c(c2)sc2nc(-c4ccc(OC)cc4)cn23)CC1	-10	0	i	7	20	x	x	x
COc1ccc(S(=O)(=O)N2CCCCC2)cc1NC(=O)c1cnc(C)cn1	5	-4	i	4	8	x	x	x
CN(C(=O)COc1ccc(S(=O)(=O)N2CCOCC2)cc1[N+](=O)[O-])C1CCS(=O)(=O)C1 (stereo not given)	-4	-2	i	2	1	x	x	x
CCOC(=O)N1CCN(C(=O)COc2ccc(Cl)cc2)CC1	-2	-1	i	83*	-3	55*	-1	-14

Source: PubChem
